Assay results taken from article PMC8081378 (Mutagenesis, 2019).

Key:
Format in all cases: cell-based, human
Phenion®FT skin tissues [1] = test: cytotoxicity in the skin comet assay
Method in brief: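 Full-thickness tissues were cultured at the air–liquid interface (37°C, 5% CO₂). They were treated in triplicate with test compound ± APC in acetone (16 µl/cm²), either three times (48, 24 and 3 h) or once for 3 h. Afterwards, culture medium was kept at 4°C for adenylate kinase release. About 25% of each tissue was snap-frozen, homogenised in cold DPBS, heated (105°C, 5 min) and centrifuged; ATP was measured in the supernatant with a kit. Both measures were expressed relative to solvent control (100%).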

Phenion®FT skin tissues [2] = test: DNA adduct formation by TLC 32P-postlabelling assay
Phenion®FT skin tissues [3] = test: 3D skin comet assay; settings: for % tail DNA vs SC + APC: three treatments over 48 h in the presence of APC
EpiDerm™ skin tissues [4] = test: reconstructed skin micronucleus
EpiDerm™ skin tissues [5] = test: cytotoxicity in the RSMN assay
Method in brief: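 Skin tissues received test compound topically in 10 µl (16 µl/cm²) acetone, two or three times at 24 h intervals, in triplicate alongside solvent controls. Tissues were washed in DPBS, then DPBS-EDTA, and trypsinised (0.25% trypsin–0.02% EDTA, 15 min, 37°C) into single-cell suspensions. Viable cell count came from AO/DAPI staining with an automated counter, and % BN from AO staining over 500 cells/tissue. Both were expressed relative to solvent control; excessive cytotoxicity was a 55 ± 5 % reduction.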

EpiDerm™ skin tissues [6] = test: skin comet assay in EpiDerm skin tissues; settings: single 3 h treatment, doses ≥2 µg/cm^2, keratinocytes, data not shown

SMILES: CC(=O)Nc1ccc2c(c1)Cc1ccccc1-2 [2-AAF, 2-acetylaminofluorene]
- dose that exceeded the % ATP cytotoxicity threshold (Phenion®FT skin tissues [1]; three treatments over 48 h with APC): 75 µg/cm^2
- increase of adduct levels after multiple exposures over 48 h vs 3 h treatment (Phenion®FT skin tissues [2]; multiple exposures over 48 h): > 10 fold
- 2-AAF-derived DNA adducts (Phenion®FT skin tissues [2]; single 3 h treatment, 50 and 150 µg/cm^2): minimal, but detectable
- DNA adduct level (RAL), up to (Phenion®FT skin tissues [2]; three treatments over 48 h): ~ 10 adducts per 10^8 nucleotides
- DNA adduct levels in the presence of APC (Phenion®FT skin tissues [2]; three-treatment protocol, 150 µg/cm^2, with APC): additional, but non-significant increase
- % tail DNA vs SC + APC (Phenion®FT skin tissues [3]; fibroblasts, both experiments, all doses tested): significant increase in the % tail DNA
- % tail DNA vs SC + APC (Phenion®FT skin tissues [3]; keratinocytes, at 75 µg/cm^2): only statistically significant in one experiment
- DNA damage in the RSMN assay (% MN-BN) (EpiDerm™ skin tissues [4]; topical, three doses over 72 h, up to 96 µg/cm^2): did not significantly increase DNA damage
- MN formation (% MN-BN) (EpiDerm™ skin tissues [4]; topical, two times over a 48-h period, doses up to 140 µg/cm^2, vs SC): did not result in a significant increase in MN formation

SMILES: C[C@@]1(CO)[C@H](O)CC[C@@]2(C)[C@H]1CC[C@H]1C[C@@H]3C[C@@]12CC[C@]3(O)CO [APC, aphidicolin]
- DNA damage (% tail DNA) vs SC group alone (Phenion®FT skin tissues [3]; APC alone, 5 µg/ml in medium 4 h before end of incubation): small non-significant increase in DNA damage

SMILES: CC(=O)N(O)c1ccc2c(c1)Cc1ccccc1-2 [N-OH-2-AAF, N-hydroxy-2-acetylaminofluorene]
- dose that exceeded the cytotoxicity threshold by % BN (EpiDerm™ skin tissues [5]; two or three treatments over 48 h or 72 h): 0.8 µg/cm^2
- DNA damage in the skin comet assay (EpiDerm™ skin tissues [6]): highly significant dose-dependent increase in DNA damage
- % tail DNA (Phenion®FT skin tissues [3]; single 3 h treatment, 4 µg/cm^2, keratinocytes and fibroblasts): significantly increased the % tail DNA
- DNA damage (% tail DNA) in the presence of APC vs compound alone (Phenion®FT skin tissues [3]; single 3 h treatment, 1 and 4 µg/cm^2, both cell types): further amplified
- DNA damage in the RSMN assay (% MN-BN) (EpiDerm™ skin tissues [4]; three treatments over 72 h, doses up to 0.8 µg/cm^2): did not cause a significant increase in DNA damage
- DNA damage in the RSMN assay (% MN-BN) (EpiDerm™ skin tissues [4]; two treatments over 48 h, doses up to 0.8 µg/cm^2): did not cause a significant increase in DNA damage

SMILES: ONc1ccc2c(c1)Cc1ccccc1-2 [N-OH-2-AF, N-hydroxy-2-aminofluorene]
- cytotoxicity (% AK, % ATP) (Phenion®FT skin tissues [1]; single 3 h treatment in the presence of APC): absence of excessive cytotoxicity
- level of DNA adducts compared with N-OH-2-AAF at the same dose (Phenion®FT skin tissues [2]; single 3 h treatment, 1 µg/cm^2): not significantly different
- cytotoxicity by % VCC (EpiDerm™ skin tissues [5]; three treatments over 72 h, highest dose 1.3 µg/cm^2): approached the cytotoxicity threshold for % VCC at the highest dose
- potency in the skin comet assay compared with N-OH-2-AAF (Phenion®FT skin tissues [3]; single 3 h treatment): more potent
- near maximal level of DNA damage (Phenion®FT skin tissues [3]; single 3 h treatment, 1 µg/cm^2, keratinocytes and fibroblasts): 60–80 % tail DNA
- DNA damage (% tail DNA) in the presence of APC (Phenion®FT skin tissues [3]; single 3 h treatment, all three doses, both cell types): further amplified and reached near maximal levels
- DNA damage (% tail DNA) (Phenion®FT skin tissues [3]; single 3 h treatment, doses of 0.25–4 µg/cm^2, keratinocytes and fibroblasts): robust, dose-responsive increase in DNA damage
- micronuclei in the RSMN assay (% MN-BN) (EpiDerm™ skin tissues [4]; three treatments over 72 h, at the two highest doses 0.85 and 1.3 µg/cm^2, P < 0.01): significant change in micronuclei
- MN formation (% MN-BN) (EpiDerm™ skin tissues [4]; two treatments over 48 h, up to 1.3 µg/cm^2): did not significantly increase MN formation
